The text below walks through data of ChEMBL document CHEMBL1135827, “Enhancement of nucleoside cytotoxicity through nucleotide prodrugs” (J Med Chem, 2002).

In series [1] the test system is CCRF-CEM. The series is described as follows: Percent control of RNA synthesis in CEM cells. It counts as functional, Homo sapiens. In short, it runs like this: (§1)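 CEM cells (RPMI 1640, 10% FBS) incubated with 29 μM or 35 μM compound (± 10 μM dCF). [3H]thymidine, [3H]uridine or [3H]leucine added 30 min after drug; samples at 1, 2 and 4 h after label. Acid-precipitable radioactivity measured; RNA taken as total acid-precipitable minus alkali-stable/acid-precipitable (DNA) fraction. Expressed as percent of control; repeated twice.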

In series [2] the test system is CCRF-CEM. The series is described as follows: Percent control of DNA synthesis in CEM cells. The class given is functional, Homo sapiens. In short, it runs like this:
as §1

Series [3] deals with CCRF-CEM. The series can be described thus: Percent control of protein synthesis in CEM cells. The class given is functional, Homo sapiens. In short, it runs like this: as §1
In series [4] the target is T1, DNA polymerase alpha catalytic subunit (Homo sapiens, UniProt P09884).
T1 sequence (P09884 whole entry): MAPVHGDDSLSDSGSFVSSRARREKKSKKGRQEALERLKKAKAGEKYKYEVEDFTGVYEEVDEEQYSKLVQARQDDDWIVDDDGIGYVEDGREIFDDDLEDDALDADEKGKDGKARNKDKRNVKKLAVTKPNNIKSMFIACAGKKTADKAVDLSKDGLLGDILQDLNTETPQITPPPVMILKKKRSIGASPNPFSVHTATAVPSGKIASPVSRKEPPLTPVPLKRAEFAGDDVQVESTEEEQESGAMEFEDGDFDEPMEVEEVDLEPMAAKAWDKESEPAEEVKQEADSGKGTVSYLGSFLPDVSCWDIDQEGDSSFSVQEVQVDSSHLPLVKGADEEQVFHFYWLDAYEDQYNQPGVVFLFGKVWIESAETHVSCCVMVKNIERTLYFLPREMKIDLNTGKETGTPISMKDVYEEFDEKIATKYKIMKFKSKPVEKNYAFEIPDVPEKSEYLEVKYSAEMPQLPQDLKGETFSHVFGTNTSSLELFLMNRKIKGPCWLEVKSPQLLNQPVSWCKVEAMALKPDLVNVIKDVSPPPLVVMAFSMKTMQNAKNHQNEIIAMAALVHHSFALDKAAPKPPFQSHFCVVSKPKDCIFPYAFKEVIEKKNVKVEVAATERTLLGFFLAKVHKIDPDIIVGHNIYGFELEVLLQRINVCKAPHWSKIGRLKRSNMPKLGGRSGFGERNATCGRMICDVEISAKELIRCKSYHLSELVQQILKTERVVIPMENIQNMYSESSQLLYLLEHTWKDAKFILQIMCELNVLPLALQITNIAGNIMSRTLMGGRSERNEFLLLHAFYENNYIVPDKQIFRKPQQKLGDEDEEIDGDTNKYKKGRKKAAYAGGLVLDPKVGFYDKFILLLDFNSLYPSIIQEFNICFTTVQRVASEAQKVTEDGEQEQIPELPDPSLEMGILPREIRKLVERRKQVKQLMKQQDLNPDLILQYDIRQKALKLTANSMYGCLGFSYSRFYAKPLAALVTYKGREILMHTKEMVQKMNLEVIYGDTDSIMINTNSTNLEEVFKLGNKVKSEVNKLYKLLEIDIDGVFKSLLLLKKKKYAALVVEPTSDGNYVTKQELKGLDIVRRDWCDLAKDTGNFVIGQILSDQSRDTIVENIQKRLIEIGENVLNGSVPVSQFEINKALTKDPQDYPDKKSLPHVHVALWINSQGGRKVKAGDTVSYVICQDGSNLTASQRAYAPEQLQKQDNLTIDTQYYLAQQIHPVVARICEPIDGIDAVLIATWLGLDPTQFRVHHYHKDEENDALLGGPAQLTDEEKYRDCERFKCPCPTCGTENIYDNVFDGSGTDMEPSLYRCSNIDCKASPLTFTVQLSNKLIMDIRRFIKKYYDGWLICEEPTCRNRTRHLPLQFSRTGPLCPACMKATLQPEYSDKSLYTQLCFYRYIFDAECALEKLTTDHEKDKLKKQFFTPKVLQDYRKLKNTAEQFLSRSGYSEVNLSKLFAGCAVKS
The series can be described thus: Ability to inhibit the incorporation of dATP into DNA by DNA polymerase alpha. In short, it runs like this:
(§2)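 DNA polymerase α purified 52-fold from CEM cells (specific activity 120 nmol/mg/hr). 50 μL reactions: 50 mM Tris pH 8.0, 1 mg/mL BSA, 10 mM MgCl2, 1 mM DTT, 100 μg/mL activated DNA, 100 μM each dTTP and dCTP, 10 μM [3H]dGTP, dATP 0–100 μM. 1 h at 37 °C; TCA/ethanol-washed glass-fiber filters counted. Ki from slopes of Lineweaver–Burk lines vs inhibitor, three inhibitor concentrations.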

Substrate in series [5]: Nc1ncnc2c1ncn2[C@H]1C[C@H](O)[C@@H](COP(=O)(O)OP(=O)(O)OP(=O)(O)O)O1
The series can be described thus: Km value with DNA polymerase alpha. The class given is functional. Summed up:
as §2

For the molecule `CC(C)(C)C(=O)OCOP(=O)(OCOC(=O)C(C)(C)C)OC[C@H]1O[C@@H](n2c(Br)nc3c(N)ncnc32)C[C@@H]1O`, the Control with CCRF-CEM [1] is on record as 14%; in the series on CCRF-CEM [2], 53%; with CCRF-CEM [3], 94%.
Usually Ki stands for a dissociation constant, usually derived from enzyme kinetics or from competition with a known ligand. Read a high Ki as a looser hold on the target. Consider `CC(C)(C)C(=O)OCOP(=O)(OCOC(=O)C(C)(C)C)OC[C@H]1O[C@@H](n2nnc3c(N)ncnc32)C[C@H]1O`, for which the Control in the series on CCRF-CEM [1] is listed as 3%; in the series with CCRF-CEM [2], 11%; in the series on CCRF-CEM [3], 95%. Also, the Ki in series [4] was determined as 156 µM.
`CC(C)(C)C(=O)OCOP(=O)(OCOC(=O)C(C)(C)C)OC[C@H]1O[C@@H](n2nnc3c(N)ncnc32)C[C@H]1O.OC[C@H]1O[C@@H](n2cnc3c2NC=NC[C@H]3O)C[C@@H]1O`: the values for the Control in the series with CCRF-CEM [1], in the series on CCRF-CEM [2] and in the series on CCRF-CEM [3] were 3%, 11% and 98%, respectively.

B1: DNA polymerase alpha catalytic subunit (Homo sapiens), P09884 (protein)
chain: MAPVHGDDSLSDSGSFVSSRARREKKSKKGRQEALERLKKAKAGEKYKYEVEDFTGVYEEVDEEQYSKLVQARQDDDWIVDDDGIGYVEDGREIFDDDLEDDALDADEKGKDGKARNKDKRNVKKLAVTKPNNIKSMFIACAGKKTADKAVDLSKDGLLGDILQDLNTETPQITPPPVMILKKKRSIGASPNPFSVHTATAVPSGKIASPVSRKEPPLTPVPLKRAEFAGDDVQVESTEEEQESGAMEFEDGDFDEPMEVEEVDLEPMAAKAWDKESEPAEEVKQEADSGKGTVSYLGSFLPDVSCWDIDQEGDSSFSVQEVQVDSSHLPLVKGADEEQVFHFYWLDAYEDQYNQPGVVFLFGKVWIESAETHVSCCVMVKNIERTLYFLPREMKIDLNTGKETGTPISMKDVYEEFDEKIATKYKIMKFKSKPVEKNYAFEIPDVPEKSEYLEVKYSAEMPQLPQDLKGETFSHVFGTNTSSLELFLMNRKIKGPCWLEVKSPQLLNQPVSWCKVEAMALKPDLVNVIKDVSPPPLVVMAFSMKTMQNAKNHQNEIIAMAALVHHSFALDKAAPKPPFQSHFCVVSKPKDCIFPYAFKEVIEKKNVKVEVAATERTLLGFFLAKVHKIDPDIIVGHNIYGFELEVLLQRINVCKAPHWSKIGRLKRSNMPKLGGRSGFGERNATCGRMICDVEISAKELIRCKSYHLSELVQQILKTERVVIPMENIQNMYSESSQLLYLLEHTWKDAKFILQIMCELNVLPLALQITNIAGNIMSRTLMGGRSERNEFLLLHAFYENNYIVPDKQIFRKPQQKLGDEDEEIDGDTNKYKKGRKKAAYAGGLVLDPKVGFYDKFILLLDFNSLYPSIIQEFNICFTTVQRVASEAQKVTEDGEQEQIPELPDPSLEMGILPREIRKLVERRKQVKQLMKQQDLNPDLILQYDIRQKALKLTANSMYGCLGFSYSRFYAKPLAALVTYKGREILMHTKEMVQKMNLEVIYGDTDSIMINTNSTNLEEVFKLGNKVKSEVNKLYKLLEIDIDGVFKSLLLLKKKKYAALVVEPTSDGNYVTKQELKGLDIVRRDWCDLAKDTGNFVIGQILSDQSRDTIVENIQKRLIEIGENVLNGSVPVSQFEINKALTKDPQDYPDKKSLPHVHVALWINSQGGRKVKAGDTVSYVICQDGSNLTASQRAYAPEQLQKQDNLTIDTQYYLAQQIHPVVARICEPIDGIDAVLIATWLGLDPTQFRVHHYHKDEENDALLGGPAQLTDEEKYRDCERFKCPCPTCGTENIYDNVFDGSGTDMEPSLYRCSNIDCKASPLTFTVQLSNKLIMDIRRFIKKYYDGWLICEEPTCRNRTRHLPLQFSRTGPLCPACMKATLQPEYSDKSLYTQLCFYRYIFDAECALEKLTTDHEKDKLKKQFFTPKVLQDYRKLKNTAEQFLSRSGYSEVNLSKLFAGCAVKS
One may read the Km as the concentration of substrate that gives half-maximal velocity. Regarding B1, the Km in series [5] stood at 4 µM.
